Assay results reported in ChEMBL document CHEMBL4219028, “Development of Protein Degradation Inducers of Androgen Receptor by Conjugation of Androgen Receptor Ligands and Inhibitor of Apoptosis Protein Ligands” (J Med Chem, 2018).
Activity calls are given as the source filed them. No cut-off for these calls is given here.

How the values were obtained:
[1] = target: T1, Androgen receptor/Baculoviral IAP repeat-containing protein 2 (Homo sapiens, UniProt P10275+Q13490); experiment: Induction of AR/cIAP1 interaction in human 22Rv1 cells assessed as ubiquitin proteasome system mediated androgen receptor protein degradation at 1 to 3 uM after 6 hrs by Western blot analysis; format: cell-based
Outline: (§1)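 22Rv1 cells were treated with compound, or with separate ligands (30 μM or 3 μM each), for 6 h. Lysates in SDS buffer (0.1 M Tris pH 8.0, 1% SDS) were normalized by BCA, run on SDS-PAGE and immunoblotted. AR/GAPDH ratio was normalized to vehicle as 100. DC50 is the concentration giving 50% AR reduction; means ± SD, n = 3; t-test against vehicle.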

[2] = target: T1, Androgen receptor/Baculoviral IAP repeat-containing protein 2; experiment: Induction of AR/cIAP1 interaction in human 22Rv1 cells assessed as ubiquitin proteasome system mediated androgen receptor protein degradation at 3 uM after 6 hrs by Western blot analysis; format: cell-based; outline: as §1
[3] = target: T1, Androgen receptor/Baculoviral IAP repeat-containing protein 2; experiment: Induction of AR/cIAP1 interaction in human 22Rv1 cells assessed as ubiquitin proteasome system mediated androgen receptor protein degradation at 3 uM by Western blot analysis; format: cell-based; details: TDE = time-dependent effect; outline: as §1
[4] = target: T1, Androgen receptor/Baculoviral IAP repeat-containing protein 2; experiment: Induction of AR/cIAP1 interaction in human 22Rv1 cells assessed as ubiquitin proteasome system mediated androgen receptor protein degradation at 3 uM in presence of proteasome inhibitor MG132 after 6 hrs by Western blot analysis; format: cell-based
Outline: (§2)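 22Rv1 or VCaP cells were given 3 μM degrader with or without 10 μM proteasome inhibitor over a time course. AR was detected by Western blot (SDS lysis, BCA normalization) and AR/GAPDH was normalized to vehicle as 100. Means ± SD, n = 3.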

[5] = target: T1, Androgen receptor/Baculoviral IAP repeat-containing protein 2; experiment: Induction of AR/cIAP1 interaction in human VCaP cells assessed as ubiquitin proteasome system mediated androgen receptor protein degradation at 3 uM in presence of proteasome inhibitor MG132 after 6 hrs by Western blot analysis; format: cell-based; outline: as §2
[6] = target: T1, Androgen receptor/Baculoviral IAP repeat-containing protein 2; experiment: Induction of AR/cIAP1 interaction in human VCaP cells assessed as ubiquitin proteasome system mediated androgen receptor protein degradation by measuring reduction in DHT-stimulated PSA mRNA expression at 3 uM after 24 hrs by qPCR analysis; format: cell-based
Outline: (§3)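 VCaP cells were held 2 days in phenol red-free RPMI + 5% charcoal-stripped FBS, then given 1 nM DHT with or without 3 μM compound for 24 h. RNA was isolated and cDNA made from 1 μg with oligo-dT. qPCR used the comparative Ct method, with values relative to vehicle = 1. Means ± SD, n = 3.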

[7] = target: T1, Androgen receptor/Baculoviral IAP repeat-containing protein 2; experiment: Induction of AR/cIAP1 interaction in human VCaP cells assessed as ubiquitin proteasome system mediated androgen receptor protein degradation by measuring reduction in DHT-stimulated TMPRSS2 mRNA expression at 3 uM after 24 hrs by qPCR analysis; format: cell-based; outline: as §3
[8] = target: T1, Androgen receptor/Baculoviral IAP repeat-containing protein 2; experiment: Induction of AR/cIAP1 interaction in human VCaP cells assessed as ubiquitin proteasome system mediated androgen receptor protein degradation by measuring reduction in DHT-stimulated KLK2 mRNA expression at 3 uM after 24 hrs by qPCR analysis; format: cell-based; outline: as §3
[9] = target: T1, Androgen receptor/Baculoviral IAP repeat-containing protein 2; experiment: Induction of AR/cIAP1 interaction in human VCaP cells assessed as ubiquitin proteasome system mediated androgen receptor protein degradation by measuring reduction in DHT-stimulated NKX3.1 mRNA expression at 3 uM after 24 hrs by qPCR analysis; format: cell-based; outline: as §3
VCaP [10] = experiment: Cytotoxicity against human VCaP cells at 3 uM after 48 hrs by WST-8 assay; format: functional, cell-based
Outline: (§4)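 Seeded at 5 × 10^3 cells/well; compound added after 24 h and incubated 48 h. WST-8 reagent then added for 0.5 h at 37 °C, 5% CO2, with absorbance read at 450 nm. A549, PC-3, LNCaP and VCaP were kept in RPMI-1640 + 10% FBS; HT1080 in DMEM + 10% FBS. Means ± SD, n = 3; Student's t-test against vehicle.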

LNCaP = experiment: Cytotoxicity against human LNCAP cells expressing androgen receptor at 3 uM after 48 hrs by WST-8 assay; format: functional, cell-based; outline: as §4
PC-3 [11] = experiment: Cytotoxicity against human PC3 cells at 3 uM after 48 hrs by WST-8 assay; format: functional, cell-based; outline: as §4
A549 [12] = experiment: Cytotoxicity against human A549 cells at 3 uM after 48 hrs by WST-8 assay; format: functional, cell-based; outline: as §4
HT-1080 [13] = experiment: Cytotoxicity against human HT1080 cells at 3 uM after 48 hrs by WST-8 assay; format: functional, cell-based; outline: as §4
PC-3 [14] = experiment: Cytotoxicity against human PC3 cells at 100 uM after 6 hrs by WST-8 assay; format: functional, cell-based
Outline: (§5)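 WST-8 viability read at 450 nm after 6 h exposure to 100 μM compound. Reagent incubated 0.5 h at 37 °C. A549 and PC-3 were kept in RPMI-1640 + 10% FBS; HT1080 in DMEM + 10% FBS.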

A549 [15] = experiment: Cytotoxicity against human A549 cells at 100 uM after 6 hrs by WST-8 assay; format: functional, cell-based; outline: as §5
HT-1080 [16] = experiment: Cytotoxicity against human HT1080 cells at 100 uM after 6 hrs by WST-8 assay; format: functional, cell-based; outline: as §5
VCaP [17] = experiment: Induction of morphological changes in human VCaP cells at 3 uM after 24 hrs by phase contrast microscopic analysis; format: functional, cell-based
Outline: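 VCaP cells were treated 24 h with 3 μM compound and imaged by phase-contrast microscopy.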

VCaP [18] = experiment: Induction of apoptosis in human VCaP cells assessed as caspase-3 activation at 1 to 3 uM after 24 hrs by Western blot analysis; format: functional, cell-based
Outline: (§6)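 VCaP cells were treated 24 h with compound, or with 3 μM compound plus graded pan-caspase inhibitor. Cleaved caspase-3 and cleaved PARP were detected by Western blot of SDS lysates normalized by BCA.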

VCaP [19] = experiment: Induction of apoptosis in human VCaP cells assessed as increase in cleaved PARP levels at 1 to 3 uM after 24 hrs by Western blot method; format: functional, cell-based; outline: as §6
VCaP [20] = experiment: Induction of apoptosis in human VCaP cells assessed as caspase-3 activation at 1 to 3 uM in presence of pan-caspase inhibitor zVAD-FMK after 24 hrs by Western blot analysis; format: functional, cell-based; outline: as §6
VCaP [21] = experiment: Induction of apoptosis in human VCaP cells assessed as increase in cleaved PARP levels at 1 to 3 uM in presence of pan-caspase inhibitor zVAD-FMK after 24 hrs by Western blot analysis; format: functional, cell-based; outline: as §6
VCaP [22] = experiment: Induction of apoptosis in human VCaP cells assessed as viable cells at 3 uM after 24 hrs by Annexin V-FITC/propidium iodide staining-based flow cytometry (reference value: 98.9%); format: functional; details: read-out: Activity
VCaP [23] = experiment: Induction of apoptosis in human VCaP cells assessed as early apoptotic cells at 3 uM after 24 hrs by Annexin V-FITC/propidium iodide staining-based flow cytometry (reference value: 0.5%); format: functional
VCaP [24] = experiment: Induction of apoptosis in human VCaP cells assessed as late apoptotic cells at 3 uM after 24 hrs by Annexin V-FITC/propidium iodide staining-based flow cytometry (reference value: 0.1%); format: functional
VCaP [25] = experiment: Induction of apoptosis in human VCaP cells assessed as necrotic cells at 3 uM after 24 hrs by Annexin V-FITC/propidium iodide staining-based flow cytometry (reference value: 0.5%); format: functional
VCaP [26] = experiment: Induction of apoptosis in human VCaP cells assessed as viable cells at 3 uM in presence of pan-caspase inhibitor zVAD-FMK after 24 hrs by Annexin V-FITC/propidium iodide staining-based flow cytometry (reference value: 98.9%); format: functional; details: read-out: Activity
VCaP [27] = experiment: Induction of apoptosis in human VCaP cells assessed as early apoptotic cells at 3 uM in presence of pan-caspase inhibitor zVAD-FMK after 24 hrs by Annexin V-FITC/propidium iodide staining-based flow cytometry (reference value: 0.5%); format: functional
VCaP [28] = experiment: Induction of apoptosis in human VCaP cells assessed as late apoptotic cells at 3 uM in presence of pan-caspase inhibitor zVAD-FMK after 24 hrs by Annexin V-FITC/propidium iodide staining-based flow cytometry (reference value: 0.1%); format: functional
VCaP [29] = experiment: Induction of apoptosis in human VCaP cells assessed as necrotic cells at 3 uM in presence of pan-caspase inhibitor zVAD-FMK after 24 hrs by Annexin V-FITC/propidium iodide staining-based flow cytometry (reference value: 0.5%); format: functional
VCaP [30] = experiment: Induction of apoptosis in human VCaP cells assessed as caspase-3 activation at 3 uM in presence of proteasome inhibitor MG132 after 9 hrs by Western blot method; format: functional, cell-based
Outline: (§7)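 VCaP cells were incubated 9 h with 3 μM compound and/or 10 μM proteasome inhibitor. Apoptotic markers were assessed by Western blot.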

VCaP [31] = experiment: Induction of apoptosis in human VCaP cells assessed as increase in cleaved PARP levels at 3 uM in presence of proteasome inhibitor MG132 after 9 hrs by Western blot method; format: functional, cell-based; outline: as §7

T1 sequence (P10275 whole entry, looked up): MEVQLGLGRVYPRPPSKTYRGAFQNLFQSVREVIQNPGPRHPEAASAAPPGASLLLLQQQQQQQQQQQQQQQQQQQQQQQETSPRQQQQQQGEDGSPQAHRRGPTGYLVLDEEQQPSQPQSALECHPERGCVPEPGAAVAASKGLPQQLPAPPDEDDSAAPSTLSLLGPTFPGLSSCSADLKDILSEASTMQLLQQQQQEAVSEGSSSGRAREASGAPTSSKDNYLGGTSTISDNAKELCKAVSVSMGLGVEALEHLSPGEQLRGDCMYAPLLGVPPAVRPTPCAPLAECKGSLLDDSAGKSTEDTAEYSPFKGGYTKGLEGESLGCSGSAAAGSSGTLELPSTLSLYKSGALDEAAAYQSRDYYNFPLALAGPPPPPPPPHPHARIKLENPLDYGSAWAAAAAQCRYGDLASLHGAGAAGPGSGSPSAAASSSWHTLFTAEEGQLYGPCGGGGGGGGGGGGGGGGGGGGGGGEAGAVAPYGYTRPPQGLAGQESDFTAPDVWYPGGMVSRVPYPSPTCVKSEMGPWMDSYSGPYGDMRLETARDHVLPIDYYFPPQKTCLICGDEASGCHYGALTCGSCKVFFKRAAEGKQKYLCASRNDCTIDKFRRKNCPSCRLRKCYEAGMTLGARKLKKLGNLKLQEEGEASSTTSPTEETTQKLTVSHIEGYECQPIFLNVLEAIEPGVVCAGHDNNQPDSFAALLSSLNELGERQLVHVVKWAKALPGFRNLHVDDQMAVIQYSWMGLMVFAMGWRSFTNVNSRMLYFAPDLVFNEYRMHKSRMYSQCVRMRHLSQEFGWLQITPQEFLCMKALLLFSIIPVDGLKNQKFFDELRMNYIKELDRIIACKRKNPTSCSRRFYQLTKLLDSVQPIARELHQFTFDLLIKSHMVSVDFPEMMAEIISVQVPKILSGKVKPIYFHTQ
T1 sequence (Q13490 whole entry, looked up): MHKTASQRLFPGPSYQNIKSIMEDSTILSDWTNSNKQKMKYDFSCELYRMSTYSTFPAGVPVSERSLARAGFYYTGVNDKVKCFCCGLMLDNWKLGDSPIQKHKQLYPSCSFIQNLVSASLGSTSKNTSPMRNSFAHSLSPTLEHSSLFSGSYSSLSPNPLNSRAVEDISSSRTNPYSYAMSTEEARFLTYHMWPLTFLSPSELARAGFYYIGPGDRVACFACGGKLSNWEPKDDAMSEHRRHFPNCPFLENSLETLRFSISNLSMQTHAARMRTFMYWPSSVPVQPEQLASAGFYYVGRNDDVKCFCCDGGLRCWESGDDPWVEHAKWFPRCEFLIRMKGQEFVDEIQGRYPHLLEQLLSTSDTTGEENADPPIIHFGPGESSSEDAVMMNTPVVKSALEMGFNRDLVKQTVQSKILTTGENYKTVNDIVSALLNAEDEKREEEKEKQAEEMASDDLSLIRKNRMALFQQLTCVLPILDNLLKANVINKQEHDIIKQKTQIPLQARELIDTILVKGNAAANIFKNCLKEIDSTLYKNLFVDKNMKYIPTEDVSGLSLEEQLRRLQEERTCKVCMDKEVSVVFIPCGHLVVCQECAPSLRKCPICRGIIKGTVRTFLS

Question: Which Activity [1] does the source give for `CN[C@@H](C)C(=O)N[C@H](C(=O)N1CCC[C@H]1c1nc(C(=O)c2cccc(OCCOCCOCCOCCOc3ccc(Cn4c(C)c(C#N)c(-c5ccc(C#N)cc5)c4C)cc3)c2)cs1)C1CCCCC1` here?
Answer: Active

Question: What about the Activity [2] of the same compound?
Answer: Active

Question: And the Activity [3]?
Answer: Tde

Question: And the Activity [4]?
Answer: inactive

Question: What about the Activity [5] of the same compound?
Answer: inactive

Question: What about the Activity [6] of the same compound?
Answer: Active

Question: What about the Activity [7] of the same compound?
Answer: Active

Question: What about the Activity [8] of the same compound?
Answer: Active

Question: What about the Activity [9] of the same compound?
Answer: Active

Question: What about the Activity (VCaP [10]) of the same compound?
Answer: Active

Question: And the Activity (LNCaP)?
Answer: Active

Question: And the Activity (PC-3 [11])?
Answer: inactive

Question: And the Activity (A549 [12])?
Answer: inactive

Question: What about the Activity (HT-1080 [13]) of the same compound?
Answer: inactive

Question: And the Activity (PC-3 [14])?
Answer: Active

Question: And the Activity (A549 [15])?
Answer: Active

Question: What about the Activity (HT-1080 [16]) of the same compound?
Answer: Active

Question: What about the Activity (VCaP [17]) of the same compound?
Answer: Active

Question: And the Activity (VCaP [18])?
Answer: Active

Question: And the Activity (VCaP [19])?
Answer: Active

Question: What about the Activity (VCaP [20]) of the same compound?
Answer: inactive

Question: What about the Activity (VCaP [21]) of the same compound?
Answer: inactive

Question: What about the viability at 3 µM (VCaP [22]) of the same compound?
Answer: 87.7%

Question: What about the Activity (VCaP [23]) of the same compound?
Answer: 11.6%

Question: What about the Activity (VCaP [24]) of the same compound?
Answer: 0.4%

Question: What about the Activity (VCaP [25]) of the same compound?
Answer: 0.3%

Question: And the viability at 3 µM (VCaP [26])?
Answer: 96.8%

Question: What about the Activity (VCaP [27]) of the same compound?
Answer: 1.5%

Question: And the Activity (VCaP [28])?
Answer: 0.6%

Question: What about the Activity (VCaP [29]) of the same compound?
Answer: 1.1%

Question: What about the Activity (VCaP [30]) of the same compound?
Answer: inactive

Question: What about the Activity (VCaP [31]) of the same compound?
Answer: inactive
